{"source": "ChEMBL document CHEMBL1157367", "about": "“Systematic comparison of the population pharmacokinetics and pharmacodynamics of piperacillin in cystic fibrosis patients and healthy volunteers” (Antimicrob Agents Chemother, 2007)", "assay_type_in_all_cases": "ADME, organism-based", "key": {"[1]": {"experiment": "Clearance in healthy human with lean body mass of 53 kg at 4 g, iv", "conditions": "in vivo", "method_in_brief": "(§1)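 4 g piperacillin as a single 5-min IV infusion. Serial plasma sampled to 24 h and assayed by reversed-phase HPLC-UV (220 nm, mezlocillin internal standard, LOQ 0.200 mg/liter). Population PK model fitted in NONMEM with body size described by lean body mass and a CF-specific scale factor. Combined additive plus proportional residual error.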"}, "[2]": {"experiment": "Peak drug level in healthy human at 4 g, iv", "conditions": "in vivo, read-out: Drug uptake", "method_in_brief": "(§2)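 Single 5-min IV infusion of 4 g piperacillin. Forearm-vein blood drawn from the arm opposite the infusion line pre-dose, at end of infusion, and 5 min to 24 h afterwards. Plasma iced, frozen at –70°C, acetonitrile-deproteinized with mezlocillin internal standard. Reversed-phase HPLC, UV 220 nm, linear 0.200–150 mg/liter. Unscaled parameters by noncompartmental analysis.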"}, "[3]": {"experiment": "Terminal half life in cystic fibrosis patient at 4 g, iv", "conditions": "human, in vivo", "method_in_brief": "as §2"}, "[4]": {"experiment": "Mean residence time in healthy human at 4 g, iv", "conditions": "in vivo", "method_in_brief": "as §2"}, "[5]": {"experiment": "Total clearance in healthy human at 4 g, iv", "conditions": "in vivo", "method_in_brief": "as §2"}, "[6]": {"test_system": "Homo sapiens", "experiment": "Peripheral volume of distribution in cystic fibrosis patient with lean body mass of 53 kg at 4 g, iv", "conditions": "in vivo", "method_in_brief": "as §1"}, "[7]": {"experiment": "Total clearance in cystic fibrosis patient at 4 g, iv", "conditions": "human, in vivo", "method_in_brief": "as §2"}, "[8]": {"experiment": "Volume of distribution at steady state in cystic fibrosis patient at 4 g, iv", "conditions": "human, in vivo, read-out: Vdss", "method_in_brief": "as §2"}, "[9]": {"experiment": "Peak drug level in cystic fibrosis patient at 4 g, iv", "conditions": "human, in vivo, read-out: Drug uptake", "method_in_brief": "as §2"}, "[10]": {"experiment": "Terminal half life in healthy human at 4 g, iv", "conditions": "in vivo", "method_in_brief": "as §2"}, "[11]": {"experiment": "Volume of distribution at steady state in healthy human with lean body mass of 53 kg at 4 g, iv", "conditions": "in vivo, read-out: Vdss", "method_in_brief": "as §1"}, "[12]": {"experiment": "Volume of distribution at steady state in cystic fibrosis patient with lean body mass of 53 kg at 4 g, iv", "conditions": "human, in vivo, read-out: Vdss", "method_in_brief": "as §1"}, "[13]": {"experiment": "Volume of distribution at steady state in healthy human at 4 g, iv", "conditions": "in vivo, read-out: Vdss", "method_in_brief": "as §2"}, "[14]": {"experiment": "Mean residence time in cystic fibrosis patient at 4 g, iv", "conditions": "human, in vivo", "method_in_brief": "as §2"}, "[15]": {"experiment": "Clearance in cystic fibrosis patient with lean body mass of 53 kg at 4 g, iv", "conditions": "human, in vivo", "method_in_brief": "as §1"}}}
{"smiles": "CCN1CCN(C(=O)N[C@@H](C(=O)N[C@@H]2C(=O)N3[C@@H]2SC(C)(C)[C@@H]3C(=O)O)c2ccccc2)C(=O)C1=O", "note": "[PIPERACILLIN]", "values": [{"measurement": "clearance", "setting": "[1]", "value": 188, "unit": "mL/min"}, {"measurement": "Cmax", "setting": "[2]", "value": 446, "unit": "µg/mL"}, {"measurement": "half-life", "setting": "[3]", "value": 41.4, "unit": "min"}, {"measurement": "MRT", "setting": "[4]", "value": 61.2, "unit": "min"}, {"measurement": "clearance", "setting": "[5]", "value": 195, "unit": "mL/min"}, {"measurement": "Vp/F", "setting": "[6]", "value": 3.12, "unit": "L"}, {"measurement": "clearance", "setting": "[7]", "value": 146, "unit": "mL/min"}, {"measurement": "Vd", "setting": "[8]", "value": 8.13, "unit": "L"}, {"measurement": "Cmax", "setting": "[9]", "value": 767, "unit": "µg/mL"}, {"measurement": "half-life", "setting": "[10]", "value": 63, "unit": "min"}, {"measurement": "Vd", "setting": "[11]", "value": 10.4, "unit": "L"}, {"measurement": "Vd", "setting": "[12]", "value": 9.61, "unit": "L"}, {"measurement": "Vd", "setting": "[13]", "value": 11.8, "unit": "L"}, {"measurement": "MRT", "setting": "[14]", "value": 51, "unit": "min"}, {"measurement": "clearance", "setting": "[15]", "value": 188, "unit": "mL/min"}]}
